Activity calls are given as the source filed them. The rule behind the calls is not given here.
Assays:
[1] = Cytotoxicity against African green monkey Vero E6 cells assessed as cell viability upto 10 uM incubated for 48 hrs by crystal violet staining assay relative to control; assay type: toxicity, cell-based, Vero C1008; settings: chlorocebus sabaeus, read-out: Activity
Method in brief: (§1)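 Vero E6 cells were seeded at 25 000 per well 24 h ahead in DMEM with 8% FBS at 37 °C and 5% CO2. Compounds were tested at 0.001–100 μM for 48 h, with a 0.5% DMSO vehicle control. Cells were fixed in formaldehyde and stained with crystal violet, the dye was released with 10% acetic acid, and A590 was read. Viability is relative to untreated medium. IC50 came from polynomial regression.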

[2] = system: SARS-CoV-2; test: Antiviral activity against SARS-CoV-2 infected in African green monkey Vero E6 cells assessed as inhibition of viral infection at 10 uM incubated for 1 hrs followed by compound washout and measured after 24 hrs by crystal violet staining based plaque assay relative to control; assay type: functional; settings: Severe acute respiratory syndrome coronavirus 2, Vero C1008
[3] = system: Vero C1008; test: Cytotoxicity against African green monkey Vero E6 cells assessed as reduction in cell viability at 100 uM incubated for 48 hrs by crystal violet staining assay; assay type: toxicity, cell-based; settings: chlorocebus sabaeus, vero c1008, 48 h; method in brief: as §1
[4] = Cytotoxicity against African green monkey Vero E6 cells assessed as cell viability incubated for 48 hrs by crystal violet staining assay; assay type: toxicity, cell-based, Vero C1008; settings: African green monkey (Chlorocebus sabaeus)
[5] = system: SARS-CoV-2; test: Antiviral activity against SARS-CoV-2 infected in African green monkey Vero E6 cells assessed as inhibition of viral infection at 10 uM pre-infected with cells for 1 hrs followed by compound addition and measured after 24 hrs by crystal violet staining based plaque reduction assay; assay type: functional; settings: for Activity: Severe acute respiratory syndrome coronavirus 2

| SMILES | viability at 48 h, up to 10 µM [1] | inhibition at 10 µM [2] | Activity [3] | IC50 at 48 h [4] | Activity [5] | inhibition at 10 µM ([5]; Severe acute respiratory syndrome coronavirus 2, Vero C1008) |
| --- | --- | --- | --- | --- | --- | --- |
| O=C1c2cc(N3CCOCC3)c(Cc3ccc(O)cc3)nc2C(c2ccco2)N1Cc1ccco1 (stereo unspecified) | ≥ 100% | 77% | Toxic | 153 µM | inactive | – |
| O=C1c2cc(N3CCOCC3)c(Cc3ccccc3)nc2C(c2ccco2)N1CC1CCCO1 (stereo unspecified) | ≥ 100% | – | Toxic | 76.9 µM | – | – |
| O=C1c2cc(N3CCOCC3)c(Cc3ccccc3)nc2C(c2ccoc2)N1CC1CCCO1 (stereo unspecified) | ≥ 100% | 9.4% | Toxic | 290 µM | inactive | – |
| O=C1c2cc(N3CCOCC3)c(Cc3ccccc3)nc2C(c2ccco2)N1Cc1ccco1 (stereo unspecified) | ≥ 100% | 19.4% | Toxic | 276 µM | inactive | – |
| O=C1c2cc(N3CCOCC3)c(Cc3ccccc3)nc2C(c2ccoc2)N1Cc1ccco1 (stereo unspecified) | ≥ 100% | – | Toxic | 85.1 µM | – | 53% |
| O=C1c2cc(N3CCOCC3)c(Cc3ccccc3)nc2C(C2CCCO2)N1Cc1ccco1 (stereo unspecified) | ≥ 100% | 31.9% | – | 612 µM | Active | – |

Reference: ChEMBL document CHEMBL5230165, “Synthesis of bis-furyl-pyrrolo[3,4-b]pyridin-5-ones via Ugi-Zhu reaction and in vitro activity assays against human SARS-CoV-2 and in silico studies on its main proteins” (RSC Med Chem, 2023)
